Screening results from PubChem.
In the library only some 2.5% were active in any assay of this set; here they are far more common.
PRMT1 FP inh – PRMT1 methyltransferase inhibitors, primary screen, biochemical, fluorescence polarization | Protein arginine N-methyltransferase 1 (Homo sapiens), Q99873 | recombinant PRMT1, activity-based probe fluorescence polarization | inhibition, % at 2.79 µM | actives 1.3% (n = 370,000) | AID 652257, 2013;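 active = inhibition above about 21% made by adding two undisclosed values, limit read from the data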
SIAE inh – human SIAE inhibitors, primary screen, biochemical, fluorescence polarization, FP-Rh probe, 1536-well HTS; Sialate O-acetylesterase (Homo sapiens), Q9HAT2; AID 1053197, 2014; SIAE FP-Rh probe binding; inhibition, % at 9.66 µM; actives 0.69% (n = 370,000);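 active = inhibition above a cutoff: mean of compounds within the control limits plus 3 SD of those, cut at about 17% in these data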;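 also: 0% = plate median of compound wells and 100% = probe without SIAE protein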
Target sequence (Q9HAT2 whole entry, looked up): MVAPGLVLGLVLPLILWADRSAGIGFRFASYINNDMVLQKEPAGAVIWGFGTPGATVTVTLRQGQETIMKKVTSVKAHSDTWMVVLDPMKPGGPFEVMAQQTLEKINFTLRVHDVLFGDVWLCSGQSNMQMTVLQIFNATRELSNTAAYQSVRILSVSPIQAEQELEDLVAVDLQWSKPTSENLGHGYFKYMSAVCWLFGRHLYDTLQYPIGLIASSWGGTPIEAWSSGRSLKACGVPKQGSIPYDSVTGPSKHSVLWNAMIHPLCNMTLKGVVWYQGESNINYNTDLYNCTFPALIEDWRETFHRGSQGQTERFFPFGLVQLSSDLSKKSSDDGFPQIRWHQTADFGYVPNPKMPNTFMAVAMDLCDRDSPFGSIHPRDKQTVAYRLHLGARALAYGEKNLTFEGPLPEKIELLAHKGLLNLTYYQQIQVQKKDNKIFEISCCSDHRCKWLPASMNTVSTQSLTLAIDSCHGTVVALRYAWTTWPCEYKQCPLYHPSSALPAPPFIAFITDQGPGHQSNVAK
TCR-CD3 inh – inhibitors of human TCR-CD3 interaction, primary screen, biochemical, fluorescence, TAMRA-labeled TCR probe; inhibition, % at 9.4 µM; actives 0.37% (n = 360,000); T-cell receptor (TCR); AID 651800, 2012; in the data active = inhibition above about 19%;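 also: recombinant mutant TCR 2C K166C tagged with TAMRA read by polarization; 0% = receptor in buffer alone and 100% = receptor with positive control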
HTRA1 inhibitor – HTRA1 serine protease inhibitors, primary screen, biochemical, fluorescence polarization, HTS; Q92743; recombinant HTRA1, FP-rhodamine activity-based probe; inhibition, % at 5.96 µM; actives 0.5% (n = 340,000); AID 504803, 2011; in the data active = inhibition above about 36%;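 also: 0% = enzyme with DMSO and 100% = wells lacking enzyme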
ABHD4 inh – ABHD4 inhibitors, primary screen, biochemical, fluorescence polarization, mouse | purified mABHD4, FP-Rh probe fluorescence polarization | inhibition, % at 8.92 µM | actives 0.54% (n = 370,000) | AID 720543, 2013;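 active = inhibition exceeding the mean over every tested compound plus 3 SD, cut at about 30% in these data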;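 also: 0% = plate median of compound wells and 100% = S159A mutant with DMSO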
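Test system: mABHD4 protein; Read-out basis: % inhibition; Incubation: 45 min + 60 min at 25 °C; Repeats: single replicate; Technique: fluorescence polarization with parallel and perpendicular emission, 525/598 nm; Compound: 8.92 µM, single dose; Benchmarks: full inhibition S159A mutant plus DMSO, zero as sample-well median.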
PRMT1 confirm – PRMT1 methyltransferase inhibitors, confirmation, biochemical, fluorescence polarization, triplicate | recombinant His-PRMT1, activity-based probe fluorescence polarization | actives 42% (n = 3,300) | shares compounds with PRMT1 FP inh | inhibition, % at 2.79 µM;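 active = mean inhibition across replicates above the hit cutoff derived for the earlier primary screen, cut at about 22% in these data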
* hit, by the source's call; / = no result given.

SMILES	PRMT1 FP inh	SIAE inh	TCR-CD3 inh	HTRA1 inhibitor	ABHD4 inh	PRMT1 confirm
O=C(NCCCN1CCOCC1)C(C(=O)NCCCN1CCOCC1)c1ncc(C(F)(F)F)cc1Cl	2	-9	6	5	-1	/
CN(C)CCn1nnnc1SCC1=C(C(=O)O)N2C(=O)[C@@H](NC(=O)Cc3csc(N)n3)[C@H]2SC1	46*	4	13	4	6	9
CCN(Cc1ccccc1)S(=O)(=O)CCNC(=O)c1ccccc1	33*	2	-5	2	1	1
CN(c1ccccc1)S(=O)(=O)c1ccc2c(c1)oc(=O)n2C	2	-6	0	-4	4	/
O=C(NCCN1CCN(c2ccccc2)CC1)C1CCN(S(=O)(=O)c2cccc3nsnc23)CC1	1	7	3	-1	1	/
Brc1ccc(C2Nc3cccc4cccc(c34)N2)cc1	13	2	-5	5	9	/
Cn1cnc([N+](=O)[O-])c1Sc1ncn[nH]1	-3	2	-12	4	6	/
O=C(O)c1cccc2c1C(=O)c1ccc(N3CCCC3)cc1S2(=O)=O	27*	-11	1	-3	-13	30*
Cc1nc2sc(C(=O)NC3CC3)c(N)c2c(C)c1Cl	6	3	/	/	3	/
CCOC(=O)C1=NNC(C(=O)c2ccccc2)C1c1ccc(Cl)cc1 (stereo unspecified)	6	-10	-1	-11	-10	/
COc1ccc2c(Cl)c(C(=O)N/N=C3\CCCC(=O)C3)sc2c1	38*	9	0	-21	-5	-6
CC(C)n1ncc2c(C(=O)Nc3ccccc3SCC(N)=O)cc(C3CC3)nc21	80*	-4	-2	-19	-6	-3
CC(=O)Nc1ccc(S(=O)(=O)N[C@@H](C)C(=O)N2CCN(c3ccccn3)CC2)cc1	38*	2	2	4	-7	23*
CCC(=O)Nc1nc(-c2ccc3c(c2)OCCO3)cs1	-4	0	1	-3	-2	/
O=C(Nc1sc2c(c1-c1nc3ccccc3s1)CCNC2)C(F)(F)F	41*	0	/	/	11	10
CC(=Nc1cccc(C)c1)c1sc2ccccc2c1O	26*	7	2	-2	4	19
COc1ccc(Cc2c(-c3ccco3)nc3ccc(Br)cn23)c(C)c1	31*	-4	7	/	14	20
COc1ccc(Cc2c(-c3ccccc3)nc3ccc(Cl)cn23)c(C)c1	-2	-3	-1	/	2	/
COc1ccc(N/C=C2/Sc3ccccc3NC2=O)cc1	33*	6	1	9	5	30*
O=C1CCCC2=C1Sc1ccc(Cl)cc1N2	9	7	-2	13	5	/
CCOC(=O)N(CC)OC(=O)Nc1ccc(Cl)cc1	6	3	-3	-4	-2	/
Nc1[nH]c(C(=O)c2ccccc2)c(-c2ccc([N+](=O)[O-])cc2)c1C(=O)NCCc1c[nH]c2ccccc12	7	4	-6	/	9	/
Nc1ncnc2c1ncn2[C@@H]1O[C@H](C(=O)N[C@@H](CCc2ccccc2)C(=O)O)[C@@H](O)[C@H]1O	-7	-5	-5	/	-1	/
CC(=O)N(C(C)=O)c1ccc(Oc2ccc(Oc3ccc(N(C(C)=O)C(C)=O)cc3)cc2)cc1	0	3	1	2	6	/
Cc1nc2ccc(S(=O)(=O)NCC(=O)NCc3ccc4c(c3)OCO4)cc2s1	49*	-9	7	0	-8	1
Cc1c(N)cccc1N	0	3	-4	18	2	/
